ChEMBL document CHEMBL3352443, “Synthesis of new heterocyclic lupeol derivatives as nitric oxide and pro-inflammatory cytokine inhibitors” (Bioorg Med Chem Lett, 2014)

System: not listed separately
Experiment: Cytotoxicity against mouse RAW264.7 cells assessed as cell viability at IC50 by MTT assay relative to control
Format: cell-based
Conditions: read-out: Activity

Compound	viability [%]
C=C(C)[C@@H]1CC[C@]2(C)CC[C@]3(C)[C@H](CC[C@@H]4[C@@]5(C)Cc6c([nH]c7c(CC)cccc67)C(C)(C)[C@@H]5CC[C@]43C)[C@@H]12	91.5
C=C(C)[C@@H]1CC[C@]2(C)CC[C@]3(C)[C@H](CC[C@@H]4[C@@]5(C)Cc6c([nH]c7ccc(I)cc67)C(C)(C)[C@@H]5CC[C@]43C)[C@@H]12	95.2
C=C(C)[C@@H]1CC[C@]2(C)CC[C@]3(C)[C@H](CC[C@@H]4[C@@]5(C)CC[C@H](OC(=O)CC(C)(C)C(=O)O)C(C)(C)[C@@H]5CC[C@]43C)[C@@H]12	87.6
C=C(C)[C@@H]1CC[C@]2(C)CC[C@]3(C)[C@H](CC[C@@H]4[C@@]5(C)Cc6c([nH]c7ccc(Cl)cc67)C(C)(C)[C@@H]5CC[C@]43C)[C@@H]12	93.3
C=C(C)[C@@H]1CC[C@]2(C)CC[C@]3(C)[C@H](CC[C@@H]4[C@@]5(C)CCC(=S)C(C)(C)[C@@H]5CC[C@]43C)[C@@H]12	94.3
C=C(C)[C@@H]1CC[C@]2(C)CC[C@]3(C)[C@H](CC[C@@H]4[C@@]5(C)Cc6c([nH]c7c(C)ccc(C)c67)C(C)(C)[C@@H]5CC[C@]43C)[C@@H]12	93.2
C=C(C)[C@@H]1CC[C@]2(C)CC[C@]3(C)[C@H](CC[C@@H]4[C@@]5(C)Cc6c([nH]c7ccccc67)C(C)(C)[C@@H]5CC[C@]43C)[C@@H]12	91.8
C=C(C)[C@@H]1CC[C@]2(C)CC[C@]3(C)[C@H](CC[C@@H]4[C@@]5(C)CC[C@H](OC(C)=O)C(C)(C)[C@@H]5CC[C@]43C)C12 (single isomer, unassigned) [LUPENYL ACETATE]	80.3

System: not listed separately
Experiment: Cytotoxicity against mouse J774A1 cells assessed as cell viability at IC50 by MTT assay relative to control
Format: cell-based, J774.A1
Conditions: read-out: Activity

Compound	viability [%]
C=C(C)[C@@H]1CC[C@]2(C)CC[C@]3(C)[C@H](CC[C@@H]4[C@@]5(C)Cc6c([nH]c7c(CC)cccc67)C(C)(C)[C@@H]5CC[C@]43C)[C@@H]12	91.7
C=C(C)[C@@H]1CC[C@]2(C)CC[C@]3(C)[C@H](CC[C@@H]4[C@@]5(C)Cc6c([nH]c7ccc(I)cc67)C(C)(C)[C@@H]5CC[C@]43C)[C@@H]12	93.3
C=C(C)[C@@H]1CC[C@]2(C)CC[C@]3(C)[C@H](CC[C@@H]4[C@@]5(C)CC[C@H](OC(=O)CC(C)(C)C(=O)O)C(C)(C)[C@@H]5CC[C@]43C)[C@@H]12	83.6
C=C(C)[C@@H]1CC[C@]2(C)CC[C@]3(C)[C@H](CC[C@@H]4[C@@]5(C)Cc6c([nH]c7ccc(Cl)cc67)C(C)(C)[C@@H]5CC[C@]43C)[C@@H]12	92.7
C=C(C)[C@@H]1CC[C@]2(C)CC[C@]3(C)[C@H](CC[C@@H]4[C@@]5(C)CCC(=S)C(C)(C)[C@@H]5CC[C@]43C)[C@@H]12	91.9
C=C(C)[C@@H]1CC[C@]2(C)CC[C@]3(C)[C@H](CC[C@@H]4[C@@]5(C)Cc6c([nH]c7c(C)ccc(C)c67)C(C)(C)[C@@H]5CC[C@]43C)[C@@H]12	91.5
C=C(C)[C@@H]1CC[C@]2(C)CC[C@]3(C)[C@H](CC[C@@H]4[C@@]5(C)Cc6c([nH]c7ccccc67)C(C)(C)[C@@H]5CC[C@]43C)[C@@H]12	90.3
C=C(C)[C@@H]1CC[C@]2(C)CC[C@]3(C)[C@H](CC[C@@H]4[C@@]5(C)CC[C@H](OC(C)=O)C(C)(C)[C@@H]5CC[C@]43C)C12 (single isomer, unassigned) [LUPENYL ACETATE]	83.5

System: RAW264.7
Experiment: Antiinflammatory activity in mouse RAW264.7 cells assessed as inhibition of LPS-induced TNF-alpha production at 20 ug/ml incubated for 1 hr prior to LPS challenge measured after 6 hrs by sandwich ELISA relative to control
Format: functional
Conditions: not given
Method in brief: (§1)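 Compounds were tested at 20 µg/mL on LPS-stimulated cells. TNF-α and IL-1β released into the medium were quantified with an ELISA kit following the kit protocol and expressed as % inhibition. Data are mean ± SD of three separate experiments, each run in triplicate.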

Compound	inhibition at 20 µg/mL [%]
C=C(C)[C@@H]1CC[C@]2(C)CC[C@]3(C)[C@H](CC[C@@H]4[C@@]5(C)Cc6c([nH]c7c(CC)cccc67)C(C)(C)[C@@H]5CC[C@]43C)[C@@H]12	39.1
C=C(C)[C@@H]1CC[C@]2(C)CC[C@]3(C)[C@H](CC[C@@H]4[C@@]5(C)Cc6c([nH]c7ccc(I)cc67)C(C)(C)[C@@H]5CC[C@]43C)[C@@H]12	42.3
C=C(C)[C@@H]1CC[C@]2(C)CC[C@]3(C)[C@H](CC[C@@H]4[C@@]5(C)Cc6c([nH]c7c(C)ccc(C)c67)C(C)(C)[C@@H]5CC[C@]43C)[C@@H]12	32.8

System: not listed separately
Experiment: Antiinflammatory activity in mouse J774A1 cells assessed as inhibition of LPS-induced TNF-alpha production at 20 ug/ml incubated for 1 hr prior to LPS challenge measured after 6 hrs by sandwich ELISA relative to control
Format: functional
Conditions: J774.A1
Method in brief: as §1

Compound	inhibition at 20 µg/mL [%]
C=C(C)[C@@H]1CC[C@]2(C)CC[C@]3(C)[C@H](CC[C@@H]4[C@@]5(C)Cc6c([nH]c7c(CC)cccc67)C(C)(C)[C@@H]5CC[C@]43C)[C@@H]12	29.4
C=C(C)[C@@H]1CC[C@]2(C)CC[C@]3(C)[C@H](CC[C@@H]4[C@@]5(C)Cc6c([nH]c7ccc(I)cc67)C(C)(C)[C@@H]5CC[C@]43C)[C@@H]12	37
C=C(C)[C@@H]1CC[C@]2(C)CC[C@]3(C)[C@H](CC[C@@H]4[C@@]5(C)Cc6c([nH]c7c(C)ccc(C)c67)C(C)(C)[C@@H]5CC[C@]43C)[C@@H]12	31.1

System: RAW264.7
Experiment: Antiinflammatory activity in mouse RAW264.7 cells assessed as inhibition of LPS-induced IL-1beta production at 20 ug/ml incubated for 1 hr prior to LPS challenge measured after 12 hrs by sandwich ELISA relative to control
Format: functional
Conditions: not given
Method in brief: as §1

Compound	inhibition at 20 µg/mL [%]
C=C(C)[C@@H]1CC[C@]2(C)CC[C@]3(C)[C@H](CC[C@@H]4[C@@]5(C)Cc6c([nH]c7c(CC)cccc67)C(C)(C)[C@@H]5CC[C@]43C)[C@@H]12	11.4
C=C(C)[C@@H]1CC[C@]2(C)CC[C@]3(C)[C@H](CC[C@@H]4[C@@]5(C)Cc6c([nH]c7ccc(I)cc67)C(C)(C)[C@@H]5CC[C@]43C)[C@@H]12	22.9
C=C(C)[C@@H]1CC[C@]2(C)CC[C@]3(C)[C@H](CC[C@@H]4[C@@]5(C)Cc6c([nH]c7c(C)ccc(C)c67)C(C)(C)[C@@H]5CC[C@]43C)[C@@H]12	22.8

System: not listed separately
Experiment: Antiinflammatory activity in mouse J774A1 cells assessed as inhibition of LPS-induced IL-1beta production at 20 ug/ml incubated for 1 hr prior to LPS challenge measured after 12 hrs by sandwich ELISA relative to control
Format: functional
Conditions: J774.A1
Method in brief: as §1

Compound	inhibition at 20 µg/mL [%]
C=C(C)[C@@H]1CC[C@]2(C)CC[C@]3(C)[C@H](CC[C@@H]4[C@@]5(C)Cc6c([nH]c7c(CC)cccc67)C(C)(C)[C@@H]5CC[C@]43C)[C@@H]12	10.1
C=C(C)[C@@H]1CC[C@]2(C)CC[C@]3(C)[C@H](CC[C@@H]4[C@@]5(C)Cc6c([nH]c7ccc(I)cc67)C(C)(C)[C@@H]5CC[C@]43C)[C@@H]12	17.3
C=C(C)[C@@H]1CC[C@]2(C)CC[C@]3(C)[C@H](CC[C@@H]4[C@@]5(C)Cc6c([nH]c7c(C)ccc(C)c67)C(C)(C)[C@@H]5CC[C@]43C)[C@@H]12	17.2

System: RAW264.7
Experiment: Antiinflammatory activity in mouse RAW264.7 cells assessed as inhibition of LPS-induced NO production incubated for 1 hr prior to LPS challenge measured after 24 hrs by Griess method
Format: functional, cell-based
Conditions: not given
Method in brief: (§2)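 NO release was measured in LPS-stimulated macrophages, and IC50 values were derived from it. Data are mean ± SD of three separate experiments, each run in triplicate.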

Compound	IC50 [µM]
COc1cc(/C=C/C(=O)CC(=O)/C=C/c2ccc(O)c(OC)c2)ccc1O [CURCUMIN]	11
C=C(C)[C@@H]1CC[C@]2(C)CC[C@]3(C)[C@H](CC[C@@H]4[C@@]5(C)CCC(=S)C(C)(C)[C@@H]5CC[C@]43C)[C@@H]12	36.2
C=C(C)[C@@H]1CC[C@]2(C)CC[C@]3(C)[C@H](CC[C@@H]4[C@@]5(C)Cc6c([nH]c7c(C)ccc(C)c67)C(C)(C)[C@@H]5CC[C@]43C)[C@@H]12	25.9
C=C(C)[C@@H]1CC[C@]2(C)CC[C@]3(C)[C@H](CC[C@@H]4[C@@]5(C)Cc6c([nH]c7ccccc67)C(C)(C)[C@@H]5CC[C@]43C)[C@@H]12	31.7
COC(=O)[C@@H](N)CCCNC(=N)N[N+](=O)[O-] [L-NAME]	69.2
C=C(C)[C@@H]1CC[C@]2(C)CC[C@]3(C)[C@H](CC[C@@H]4[C@@]5(C)CC[C@H](OC(C)=O)C(C)(C)[C@@H]5CC[C@]43C)C12 (single isomer, unassigned) [LUPENYL ACETATE]	36.7

Continued, values first:

IC50 [µM]	Compound
30.6	C=C(C)[C@@H]1CC[C@]2(C)CC[C@]3(C)[C@H](CC[C@@H]4[C@@]5(C)Cc6c([nH]c7c(CC)cccc67)C(C)(C)[C@@H]5CC[C@]43C)[C@@H]12
22.6	C=C(C)[C@@H]1CC[C@]2(C)CC[C@]3(C)[C@H](CC[C@@H]4[C@@]5(C)Cc6c([nH]c7ccc(I)cc67)C(C)(C)[C@@H]5CC[C@]43C)[C@@H]12
39.2	C=C(C)[C@@H]1CC[C@]2(C)CC[C@]3(C)[C@H](CC[C@@H]4[C@@]5(C)CC[C@H](OC(=O)CC(C)(C)C(=O)O)C(C)(C)[C@@H]5CC[C@]43C)[C@@H]12
35.6	C=C(C)[C@@H]1CC[C@]2(C)CC[C@]3(C)[C@H](CC[C@@H]4[C@@]5(C)Cc6c([nH]c7ccc(Cl)cc67)C(C)(C)[C@@H]5CC[C@]43C)[C@@H]12

System: not listed separately
Experiment: Antiinflammatory activity in mouse J774A1 cells assessed as inhibition of LPS-induced NO production incubated for 1 hr prior to LPS challenge measured after 24 hrs by Griess method
Format: functional, cell-based
Conditions: J774.A1
Method in brief: as §2

Compound	IC50 [µM]
COc1cc(/C=C/C(=O)CC(=O)/C=C/c2ccc(O)c(OC)c2)ccc1O [CURCUMIN]	18.5
C=C(C)[C@@H]1CC[C@]2(C)CC[C@]3(C)[C@H](CC[C@@H]4[C@@]5(C)CCC(=S)C(C)(C)[C@@H]5CC[C@]43C)[C@@H]12	36.3
C=C(C)[C@@H]1CC[C@]2(C)CC[C@]3(C)[C@H](CC[C@@H]4[C@@]5(C)Cc6c([nH]c7c(C)ccc(C)c67)C(C)(C)[C@@H]5CC[C@]43C)[C@@H]12	23.2
C=C(C)[C@@H]1CC[C@]2(C)CC[C@]3(C)[C@H](CC[C@@H]4[C@@]5(C)Cc6c([nH]c7ccccc67)C(C)(C)[C@@H]5CC[C@]43C)[C@@H]12	31.7
COC(=O)[C@@H](N)CCCNC(=N)N[N+](=O)[O-] [L-NAME]	73.2
C=C(C)[C@@H]1CC[C@]2(C)CC[C@]3(C)[C@H](CC[C@@H]4[C@@]5(C)CC[C@H](OC(C)=O)C(C)(C)[C@@H]5CC[C@]43C)C12 (single isomer, unassigned) [LUPENYL ACETATE]	33.2

Other lines, results leading:

IC50 [µM]	Compound
28.6	C=C(C)[C@@H]1CC[C@]2(C)CC[C@]3(C)[C@H](CC[C@@H]4[C@@]5(C)Cc6c([nH]c7c(CC)cccc67)C(C)(C)[C@@H]5CC[C@]43C)[C@@H]12
25.2	C=C(C)[C@@H]1CC[C@]2(C)CC[C@]3(C)[C@H](CC[C@@H]4[C@@]5(C)Cc6c([nH]c7ccc(I)cc67)C(C)(C)[C@@H]5CC[C@]43C)[C@@H]12
42.6	C=C(C)[C@@H]1CC[C@]2(C)CC[C@]3(C)[C@H](CC[C@@H]4[C@@]5(C)CC[C@H](OC(=O)CC(C)(C)C(=O)O)C(C)(C)[C@@H]5CC[C@]43C)[C@@H]12
33.2	C=C(C)[C@@H]1CC[C@]2(C)CC[C@]3(C)[C@H](CC[C@@H]4[C@@]5(C)Cc6c([nH]c7ccc(Cl)cc67)C(C)(C)[C@@H]5CC[C@]43C)[C@@H]12
